Source: ChEMBL document CHEMBL1157888, “New 5-HT(1A) receptor ligands containing a N'-cyanoisonicotinamidine nucleus: synthesis and in vitro pharmacological evaluation” (Bioorg Med Chem Lett, 2010)

Legend:
[1] = target: T1, 5-hydroxytryptamine receptor 1A (Rattus norvegicus, UniProt P19327); assay: Displacement of [3H]-8-OH-DPAT from 5-HT1A receptor in Sprague-Dawley rat brain cortex after 30 mins liquid scintillation spectrometer; assay type: tissue-based, Cerebral cortex
T1 sequence (P19327 whole entry): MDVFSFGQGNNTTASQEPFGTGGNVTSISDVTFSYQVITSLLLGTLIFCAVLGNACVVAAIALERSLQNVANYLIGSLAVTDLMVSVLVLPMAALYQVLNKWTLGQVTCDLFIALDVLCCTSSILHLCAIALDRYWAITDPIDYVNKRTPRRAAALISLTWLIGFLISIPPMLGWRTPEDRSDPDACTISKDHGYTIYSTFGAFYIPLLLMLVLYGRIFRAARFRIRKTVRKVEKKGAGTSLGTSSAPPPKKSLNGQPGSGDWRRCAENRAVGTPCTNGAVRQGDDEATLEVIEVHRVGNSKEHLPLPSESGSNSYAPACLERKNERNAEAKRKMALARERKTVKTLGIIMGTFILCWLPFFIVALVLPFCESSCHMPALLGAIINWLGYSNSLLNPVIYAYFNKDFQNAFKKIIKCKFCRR
How it was run: (§1)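 Radioligand competition binding. Compounds were dissolved in ethanol or in 5% DMSO, and blank runs checked 5% DMSO for interference with binding. Six test-compound concentrations, each in triplicate, gave IC50 values by curve fitting. Ki was calculated by Cheng–Prusoff, Ki = IC50/(1 + S/KD), where S is the hot-ligand concentration and KD came from Scatchard analysis for each labeled ligand.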

[2] = target: 5-hydroxytryptamine receptor 2A (Rattus norvegicus, UniProt P14842); assay: Displacement of [3H]ketanserin hydrochloride from 5-HT2A receptor in Sprague-Dawley rat brain cortex after 15 mins; how it was run: as §1
5-hydroxytryptamine receptor 2A, sequence (P14842 whole entry): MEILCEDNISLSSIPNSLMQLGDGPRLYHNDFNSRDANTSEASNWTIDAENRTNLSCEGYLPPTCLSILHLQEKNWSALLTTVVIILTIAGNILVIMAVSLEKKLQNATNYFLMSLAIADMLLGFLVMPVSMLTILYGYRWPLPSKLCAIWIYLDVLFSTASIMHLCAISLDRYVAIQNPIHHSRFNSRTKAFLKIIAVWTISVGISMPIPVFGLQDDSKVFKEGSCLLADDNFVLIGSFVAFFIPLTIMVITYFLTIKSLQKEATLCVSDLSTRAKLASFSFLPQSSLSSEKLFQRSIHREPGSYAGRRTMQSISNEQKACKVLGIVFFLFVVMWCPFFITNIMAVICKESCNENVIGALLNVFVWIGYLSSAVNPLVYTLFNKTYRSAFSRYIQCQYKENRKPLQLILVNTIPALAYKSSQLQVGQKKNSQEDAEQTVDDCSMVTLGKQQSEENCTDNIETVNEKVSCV

[3] = target: T2, 5-hydroxytryptamine receptor 2C (Rattus norvegicus, UniProt P08909); assay: Displacement of [3H]mesulergine from 5-HT2C receptor in Sprague-Dawley rat brain cortex after 15 mins; how it was run: as §1
T2 sequence (P08909 whole entry): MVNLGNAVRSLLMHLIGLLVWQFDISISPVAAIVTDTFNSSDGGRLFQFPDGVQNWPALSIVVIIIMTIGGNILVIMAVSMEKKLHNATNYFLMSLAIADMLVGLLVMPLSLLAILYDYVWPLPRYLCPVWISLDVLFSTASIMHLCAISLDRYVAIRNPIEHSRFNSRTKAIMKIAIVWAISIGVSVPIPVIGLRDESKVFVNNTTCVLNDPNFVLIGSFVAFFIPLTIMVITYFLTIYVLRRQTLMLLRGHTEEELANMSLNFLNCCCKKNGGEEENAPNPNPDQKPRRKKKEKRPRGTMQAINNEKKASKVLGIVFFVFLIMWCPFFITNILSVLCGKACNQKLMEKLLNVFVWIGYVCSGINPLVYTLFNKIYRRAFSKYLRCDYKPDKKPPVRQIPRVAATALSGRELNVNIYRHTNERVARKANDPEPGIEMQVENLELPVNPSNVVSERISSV

D(1A) dopamine receptor = D(1A) dopamine receptor (Rattus norvegicus, UniProt P18901); assay: Displacement of [3H]SCH-23390 from dopamine D1 receptor in rat striatum after 15 mins by liquid scintillation counting; how it was run: as §1
D(1A) dopamine receptor, sequence (P18901 whole entry): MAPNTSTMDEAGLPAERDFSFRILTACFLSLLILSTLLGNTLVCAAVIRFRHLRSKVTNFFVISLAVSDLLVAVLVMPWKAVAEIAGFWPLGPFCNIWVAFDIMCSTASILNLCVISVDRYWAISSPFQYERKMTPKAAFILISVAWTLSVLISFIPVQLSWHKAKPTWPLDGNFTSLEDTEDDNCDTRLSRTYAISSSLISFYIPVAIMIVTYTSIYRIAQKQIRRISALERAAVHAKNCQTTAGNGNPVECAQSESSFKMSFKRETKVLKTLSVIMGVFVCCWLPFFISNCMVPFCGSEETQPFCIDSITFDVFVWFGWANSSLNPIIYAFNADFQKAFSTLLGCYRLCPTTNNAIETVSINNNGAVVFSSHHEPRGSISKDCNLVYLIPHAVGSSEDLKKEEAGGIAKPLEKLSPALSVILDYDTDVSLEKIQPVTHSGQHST

D(2) dopamine receptor = D(2) dopamine receptor (Rattus norvegicus, UniProt P61169); assay: Displacement of [3H]spiperone from dopamine D2 receptor in rat striatum after 15 mins by liquid scintillation counting; how it was run: as §1
D(2) dopamine receptor, sequence (P61169 whole entry): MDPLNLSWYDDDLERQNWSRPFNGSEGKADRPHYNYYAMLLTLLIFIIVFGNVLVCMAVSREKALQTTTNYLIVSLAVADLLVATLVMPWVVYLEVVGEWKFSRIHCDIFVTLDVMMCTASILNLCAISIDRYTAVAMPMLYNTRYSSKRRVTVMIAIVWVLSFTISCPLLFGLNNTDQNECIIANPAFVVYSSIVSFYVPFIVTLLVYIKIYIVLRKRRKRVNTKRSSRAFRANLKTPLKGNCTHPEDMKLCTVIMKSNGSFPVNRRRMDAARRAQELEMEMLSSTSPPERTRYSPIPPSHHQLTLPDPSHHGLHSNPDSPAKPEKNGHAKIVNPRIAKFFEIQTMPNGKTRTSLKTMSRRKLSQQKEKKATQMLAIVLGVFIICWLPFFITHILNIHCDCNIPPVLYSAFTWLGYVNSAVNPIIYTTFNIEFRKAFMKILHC

[4] = target: T3, Adrenergic receptor alpha-1 (Rattus norvegicus, UniProt P15823+P23944+P43140); assay: Displacement of [3H]prazosin from alpha1 adrenergic receptor in rat striatum after 30 mins by liquid scintillation counting; conditions: in the assay text read “rat brain cortex” for “rat striatum”; how it was run: as §1
T3 sequence (P15823 whole entry): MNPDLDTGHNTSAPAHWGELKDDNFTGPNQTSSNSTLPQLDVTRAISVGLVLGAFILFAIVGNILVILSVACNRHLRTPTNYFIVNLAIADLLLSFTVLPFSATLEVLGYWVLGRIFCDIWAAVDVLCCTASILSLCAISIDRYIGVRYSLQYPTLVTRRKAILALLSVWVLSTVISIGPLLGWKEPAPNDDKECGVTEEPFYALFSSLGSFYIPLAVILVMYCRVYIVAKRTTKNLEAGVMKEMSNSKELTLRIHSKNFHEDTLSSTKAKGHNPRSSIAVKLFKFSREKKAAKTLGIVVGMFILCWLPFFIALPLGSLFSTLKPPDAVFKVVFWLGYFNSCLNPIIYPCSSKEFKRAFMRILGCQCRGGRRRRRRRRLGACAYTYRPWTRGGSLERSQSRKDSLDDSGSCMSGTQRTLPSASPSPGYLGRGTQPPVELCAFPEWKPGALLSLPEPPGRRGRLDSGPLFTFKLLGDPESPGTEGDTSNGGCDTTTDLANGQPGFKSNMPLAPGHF
T3 sequence (P23944 whole entry): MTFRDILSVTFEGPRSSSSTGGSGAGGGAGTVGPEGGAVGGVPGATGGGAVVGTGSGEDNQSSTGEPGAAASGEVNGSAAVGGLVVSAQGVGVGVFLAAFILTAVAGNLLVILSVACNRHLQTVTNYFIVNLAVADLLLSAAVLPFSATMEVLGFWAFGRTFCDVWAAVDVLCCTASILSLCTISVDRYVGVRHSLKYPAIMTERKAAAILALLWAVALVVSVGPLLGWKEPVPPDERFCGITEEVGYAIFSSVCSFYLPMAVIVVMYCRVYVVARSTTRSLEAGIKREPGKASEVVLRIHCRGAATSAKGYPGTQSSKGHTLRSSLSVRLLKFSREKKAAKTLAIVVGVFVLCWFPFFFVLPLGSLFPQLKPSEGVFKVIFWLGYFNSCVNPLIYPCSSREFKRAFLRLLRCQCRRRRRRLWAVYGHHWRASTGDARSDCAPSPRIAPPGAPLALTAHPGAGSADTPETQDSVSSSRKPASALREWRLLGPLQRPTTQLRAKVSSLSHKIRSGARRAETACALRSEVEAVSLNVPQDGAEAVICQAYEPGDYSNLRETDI
T3 sequence (P43140 whole entry): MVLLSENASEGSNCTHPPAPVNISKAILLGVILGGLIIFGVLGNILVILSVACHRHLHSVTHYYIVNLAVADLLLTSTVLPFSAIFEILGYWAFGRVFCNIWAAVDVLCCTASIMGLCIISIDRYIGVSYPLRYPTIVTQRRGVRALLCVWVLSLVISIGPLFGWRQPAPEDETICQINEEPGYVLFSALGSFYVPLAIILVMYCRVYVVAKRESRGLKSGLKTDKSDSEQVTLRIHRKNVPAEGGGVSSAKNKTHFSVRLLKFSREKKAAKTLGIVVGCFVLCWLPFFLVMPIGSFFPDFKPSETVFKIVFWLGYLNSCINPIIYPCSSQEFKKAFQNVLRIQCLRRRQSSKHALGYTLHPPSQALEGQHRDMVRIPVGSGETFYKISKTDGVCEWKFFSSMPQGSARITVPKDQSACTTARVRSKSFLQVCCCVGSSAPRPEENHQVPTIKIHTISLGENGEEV

[5] = target: T4, Adrenergic receptor alpha-2 (Rattus norvegicus, UniProt P22086+P19328+P22909); assay: Displacement of [3H]yohimbine from alpha 2 adrenergic receptor in rat brain cortex after 30 mins by liquid scintillation counting; assay type: tissue-based; how it was run: as §1
T4 sequence (P22086 whole entry): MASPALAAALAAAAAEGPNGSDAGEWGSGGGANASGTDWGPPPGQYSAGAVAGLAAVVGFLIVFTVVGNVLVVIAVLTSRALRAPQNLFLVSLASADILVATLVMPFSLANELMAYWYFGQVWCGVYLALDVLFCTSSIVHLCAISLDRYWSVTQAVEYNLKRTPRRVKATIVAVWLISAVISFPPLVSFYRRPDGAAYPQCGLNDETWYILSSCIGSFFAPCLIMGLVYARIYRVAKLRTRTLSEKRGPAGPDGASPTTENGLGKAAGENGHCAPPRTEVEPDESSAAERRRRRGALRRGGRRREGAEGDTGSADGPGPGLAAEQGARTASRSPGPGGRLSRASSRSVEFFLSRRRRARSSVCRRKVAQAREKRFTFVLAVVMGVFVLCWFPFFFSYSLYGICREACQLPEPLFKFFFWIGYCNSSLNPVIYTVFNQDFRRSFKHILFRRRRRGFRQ
T4 sequence (P19328 whole entry): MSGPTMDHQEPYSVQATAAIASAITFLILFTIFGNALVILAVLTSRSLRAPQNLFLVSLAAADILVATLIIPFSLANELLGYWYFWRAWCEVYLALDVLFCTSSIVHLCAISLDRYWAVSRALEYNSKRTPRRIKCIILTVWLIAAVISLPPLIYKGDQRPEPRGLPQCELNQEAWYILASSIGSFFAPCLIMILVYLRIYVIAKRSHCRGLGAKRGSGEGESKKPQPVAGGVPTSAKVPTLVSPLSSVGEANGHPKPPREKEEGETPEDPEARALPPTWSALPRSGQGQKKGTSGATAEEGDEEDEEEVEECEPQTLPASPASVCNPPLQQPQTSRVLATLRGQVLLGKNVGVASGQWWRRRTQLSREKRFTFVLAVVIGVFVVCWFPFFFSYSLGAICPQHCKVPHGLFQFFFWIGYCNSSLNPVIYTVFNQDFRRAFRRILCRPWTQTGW
T4 sequence (P22909 whole entry): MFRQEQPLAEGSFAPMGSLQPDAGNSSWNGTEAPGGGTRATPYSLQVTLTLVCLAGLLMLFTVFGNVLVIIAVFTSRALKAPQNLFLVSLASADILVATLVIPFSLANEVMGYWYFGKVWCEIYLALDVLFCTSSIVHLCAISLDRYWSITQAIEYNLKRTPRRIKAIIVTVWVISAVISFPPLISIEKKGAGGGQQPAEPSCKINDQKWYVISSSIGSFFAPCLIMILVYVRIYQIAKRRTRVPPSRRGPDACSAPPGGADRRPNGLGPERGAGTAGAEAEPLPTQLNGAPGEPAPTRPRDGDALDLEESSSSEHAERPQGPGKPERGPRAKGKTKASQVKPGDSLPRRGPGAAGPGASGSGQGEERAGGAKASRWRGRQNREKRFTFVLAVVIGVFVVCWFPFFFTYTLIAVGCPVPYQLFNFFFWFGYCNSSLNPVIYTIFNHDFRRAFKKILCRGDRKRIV

| SMILES | Ki [1] | Ki [2] | Ki [3] | Ki ([2]; read-out: Ki) [nM] | Ki ([1]; read-out: Ki) [nM] | Ki (D(1A) dopamine receptor) [nM] | Ki (D(2) dopamine receptor) [nM] | Ki [4] [nM] | Ki [5] [nM] | Ki ([3]; read-out: Ki) [nM] |
| --- | --- | --- | --- | --- | --- | --- | --- | --- | --- | --- |
| C=CCN1CCN(CCCN/C(=N\C#N)c2ccncc2)CC1 | Not Active | Not Active | Not Active |  |  |  |  |  |  |  |
| COCCN1CCN(CCCN/C(=N\C#N)c2ccncc2)CC1 | Not Active |  | Not Active | > 10000 |  |  |  |  |  |  |
| CCOCCN1CCN(CCCN/C(=N\C#N)c2ccncc2)CC1 |  | Not Active | Not Active |  | > 10000 |  |  |  |  |  |
| N#C/N=C(\NCCCN1CCN(c2cccc(Cl)c2)CC1)c1ccncc1 |  |  | Not Active | > 10000 | 6.17 | 1630 | > 10000 | 912 | > 10000 |  |
| N#C/N=C(\NCCCN1CCN(c2cccc(C(F)(F)F)c2)CC1)c1ccncc1 |  |  | Not Active | 32.1 | 141 |  |  |  |  |  |
| N#C/N=C(\NCCCN1CCN(c2ncccn2)CC1)c1ccncc1 |  | Not Active | Not Active |  | 172 |  |  |  |  |  |
| N#C/N=C(\NCCCN1CCN(c2ccccn2)CC1)c1ccncc1 |  | Not Active | Not Active |  | 0.038 | > 10000 | > 10000 | > 10000 | > 10000 |  |
| COc1ccc(N2CCN(CCCN/C(=N\C#N)c3ccncc3)CC2)cc1 |  |  | Not Active | > 10000 | > 10000 |  |  |  |  |  |
| CCOc1ccccc1N1CCN(CCCN/C(=N\C#N)c2ccncc2)CC1 |  |  |  | 1900 | 21.3 | > 10000 | > 10000 | 190 | 516 | 11.5 |
| N#C/N=C(\NCCCN1CCN(c2ccccc2C#N)CC1)c1ccncc1 | Not Active |  | Not Active | > 10000 |  |  |  |  |  |  |
| Cc1cccc(N2CCN(CCCN/C(=N\C#N)c3ccncc3)CC2)c1C |  |  | Not Active | > 10000 | 101 |  |  |  |  |  |
| N#C/N=C(\NCCCN1CCN(c2ccccc2Cl)CC1)c1ccncc1 |  |  | Not Active | > 10000 | 166 |  |  |  |  |  |
| N#C/N=C(\NCCCN1CCN(Cc2ccc3c(c2)OCO3)CC1)c1ccncc1 |  |  | Not Active | > 10000 | > 10000 |  |  |  |  |  |
| N#C/N=C(\NCCCN1CCN(C(=O)c2ccco2)CC1)c1ccncc1 |  |  | Not Active | > 10000 | > 10000 |  |  |  |  |  |
| COc1ccccc1N1CCN(CCCN/C(=N\C#N)c2ccncc2)CC1 |  |  | Not Active | > 10000 | 1.47 | > 10000 | > 10000 | > 10000 | 2570 |  |
